According to ChEMBL document CHEMBL2057140, “Design, synthesis, biological evaluation and molecular modeling of novel 1,3,4-oxadiazole derivatives based on Vanillic acid as potential immunosuppressive agents” (Bioorg Med Chem, 2012):
Activity calls are given as the source filed them. No cut-off for these calls is given here.

How the values were obtained:
[1] = test system: T-cell; test: Selectivity index ratio of CC50 for BALB/c mouse lymph node cells to IC50 for BALB/c mouse ConA-induced T cell proliferation; format: functional
Outline: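 Ratio of the lymph node cell CC₅₀ from the 24 h MTT cytotoxicity assay to the IC₅₀ against ConA-stimulated proliferation from the 72 h MTT assay.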

[2] = Cytotoxicity against BALB/c mouse lymph node cells after 24 hrs by MTT assay; format: cell-based
Outline: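 Fresh BALB/C mouse lymph node cells, 5 × 10⁵ per well, given compounds at […] for 24 h at 37 °C, 5% CO₂; untreated cells served as control. MTT (4 mg/mL in PBS) added for the final 4 h, formazan dissolved in DMSO, absorbance read at 570 nm; CC₅₀ reported with SD.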

[3] = Immunosuppressive activity in BALB/c mouse T cells assessed as inhibition of ConA-induced T cell proliferation incubated 24 hrs post ConA-induction for 72 hrs by MTT assay; format: functional, cell-based
Outline: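 BALB/C lymph node cells, 5 × 10⁵ per well, stimulated with ConA at […] for 24 h, then left untreated or given compounds for 72 h. MTT (4 mg/mL in PBS) added for the last 4 h; proliferation read by MTT and IC₅₀ reported with SD.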

[4] = target: Phosphatidylinositol 4,5-bisphosphate 3-kinase catalytic subunit gamma isoform (Homo sapiens, UniProt P48736); test: Inhibition of PI3Kgamma after 4 hrs
[5] = species on record: Mus musculus; test: Inhibition of PI3K-mediated AKT inhibition in BALB/c mouse lymph node cells assessed as reduction in ConA-induced IL6 production at 5 uM incubated for 2 hrs prior to ConA-indution measured after 22 hrs by ELISA
Outline: (§1)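 Mouse lymph node cells kept in DMEM with 10% FBS, penicillin and streptomycin at 37 °C, 5% CO₂. Pre-treated with compound at […] or vehicle for 2 h, then with ConA at […] for 22 h. Media centrifuged, and IL-1, IL-6 and IL-10 quantified by mouse ELISA kits.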

[6] = species on record: Mus musculus; test: Inhibition of PI3K-mediated AKT inhibition in BALB/c mouse lymph node cells assessed as reduction in ConA-induced IL1 production at 5 uM incubated for 2 hrs prior to ConA-indution measured after 22 hrs by ELISA; outline: as §1
[7] = species on record: Mus musculus; test: Inhibition of PI3K-mediated AKT inhibition in BALB/c mouse lymph node cells assessed as reduction in ConA-induced IL10 production at 5 uM incubated for 2 hrs prior to ConA-indution measured after 22 hrs by ELISA; outline: as §1
[8] = test system: T-cell; test: Induction of apoptosis in BALB/c mouse ConA-activated T cells assessed as early apoptotic cells at 2.5 uM incubated 24 hrs-post ConA-activation for 24 hrs by AnnexinV-FITC based flow cytometry relative to vehicle treated control; format: functional
Outline: (§2)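 Lymph node cells, 3 × 10⁶ per well, stimulated with ConA at […] for 24 h, then exposed to compound at 0.25, 2.5 or 25 µM for 24 h. Cells harvested, stained with Annexin V-FITC and propidium iodide, and apoptotic fraction measured by flow cytometry.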

[9] = test system: T-cell; test: Induction of apoptosis in BALB/c mouse ConA-activated T cells assessed as early apoptotic cells at 25 uM incubated 24 hrs-post ConA-activation for 24 hrs by AnnexinV-FITC based flow cytometry relative to vehicle treated control; format: functional; outline: as §2
[10] = test system: T-cell; test: Induction of apoptosis in BALB/c mouse ConA-activated T cells assessed as early apoptotic cells at 0.25 uM incubated 24 hrs-post ConA-activation for 24 hrs by AnnexinV-FITC based flow cytometry relative to vehicle treated control; format: functional; outline: as §2
[11] = test system: T-cell; test: Induction of apoptosis in BALB/c mouse ConA-activated T cells incubated 24 hrs-post ConA-activation for 24 hrs by AnnexinV-FITC based flow cytometry; format: functional; outline: as §2

Phosphatidylinositol 4,5-bisphosphate 3-kinase catalytic subunit gamma isoform, sequence (P48736 whole entry, canonical isoform): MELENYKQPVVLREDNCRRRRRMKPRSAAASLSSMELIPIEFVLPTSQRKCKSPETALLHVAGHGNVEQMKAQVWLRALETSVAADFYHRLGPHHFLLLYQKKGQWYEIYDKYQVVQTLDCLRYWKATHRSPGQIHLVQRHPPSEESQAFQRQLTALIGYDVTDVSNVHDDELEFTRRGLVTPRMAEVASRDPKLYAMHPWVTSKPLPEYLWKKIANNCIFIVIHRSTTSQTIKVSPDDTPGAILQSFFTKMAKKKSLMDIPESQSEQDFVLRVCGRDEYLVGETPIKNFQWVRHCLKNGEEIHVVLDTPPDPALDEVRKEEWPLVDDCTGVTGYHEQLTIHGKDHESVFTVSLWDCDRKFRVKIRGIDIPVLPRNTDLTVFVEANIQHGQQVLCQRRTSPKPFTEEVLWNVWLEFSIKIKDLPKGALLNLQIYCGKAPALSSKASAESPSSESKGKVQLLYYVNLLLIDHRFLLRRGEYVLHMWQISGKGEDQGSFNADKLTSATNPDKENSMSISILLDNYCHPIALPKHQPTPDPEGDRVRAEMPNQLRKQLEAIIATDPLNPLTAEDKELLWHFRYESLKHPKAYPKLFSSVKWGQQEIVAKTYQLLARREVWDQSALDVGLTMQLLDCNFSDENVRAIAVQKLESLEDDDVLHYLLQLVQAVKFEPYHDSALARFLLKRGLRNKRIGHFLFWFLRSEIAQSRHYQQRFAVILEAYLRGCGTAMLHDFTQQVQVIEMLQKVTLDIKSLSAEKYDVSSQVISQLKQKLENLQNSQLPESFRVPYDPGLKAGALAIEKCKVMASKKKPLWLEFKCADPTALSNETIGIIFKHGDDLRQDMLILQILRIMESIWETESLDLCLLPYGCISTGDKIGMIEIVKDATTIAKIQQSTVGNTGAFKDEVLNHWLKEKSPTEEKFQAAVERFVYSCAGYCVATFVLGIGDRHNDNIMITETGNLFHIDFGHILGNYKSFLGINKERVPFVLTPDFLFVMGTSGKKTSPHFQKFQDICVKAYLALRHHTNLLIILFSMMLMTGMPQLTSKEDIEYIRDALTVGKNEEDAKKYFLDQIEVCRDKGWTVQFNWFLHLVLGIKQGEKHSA

SMILES | Ratio CC50/IC50 [1] | CC50 at 24 h [2] | IC50 [3] | further results
COc1cc(-c2nnc(SCc3cccc([N+](=O)[O-])c3)o2)ccc1O | 24.59 | 392 µM | 16 µM | –
COc1cc(-c2nnc(SCc3c(F)cccc3F)o2)ccc1OCc1c(F)cccc1F | 34.21 | 179 µM | 5.22 µM | IC50 [4]: 5.74 µM
COc1cc(-c2nnc(SCc3ccc(F)cc3)o2)ccc1OCc1ccc(F)cc1 | 11.89 | 153 µM | 12.9 µM | –
COc1cc(-c2nnc(SCc3ccc(Br)cc3)o2)ccc1OCc1ccc(Br)cc1 | 12.99 | 225 µM | 17.3 µM | –
COc1cc(-c2nnc(SCc3ccccc3C)o2)ccc1O | 70.36 | 592 µM | 8.42 µM | IC50 [4]: 6.48 µM
COc1cc(-c2nnc(SCc3ccccc3)o2)ccc1OCc1ccccc1 | 14.79 | 197 µM | 13.3 µM | –
COc1cc(-c2nnc(SCc3ccc(F)cc3F)o2)ccc1OCc1ccc(F)cc1F | 14.1 | 182 µM | 12.9 µM | –
COc1cc(-c2nnc(SCc3ccccc3F)o2)ccc1OCc1ccccc1F | 35.89 | 171 µM | 4.76 µM | inhibition [5]: Active; inhibition [6]: Active; inhibition [7]: Active; IC50 [4]: 5.12 µM
COc1cc(-c2nnc(SCc3ccccc3Cl)o2)ccc1O | 66.94 | 564 µM | 8.43 µM | –
COc1cc(-c2nnc(SCc3ccc([N+](=O)[O-])cc3)o2)ccc1O | 48.6 | 688 µM | 14.2 µM | –
COc1cc(-c2nnc(SCc3c(F)cccc3F)o2)ccc1O | 57.1 | 575 µM | 10.1 µM | –
COc1cc(-c2nnc(SCc3ccccc3Br)o2)ccc1OCc1ccccc1Br | 17.33 | 151 µM | 8.71 µM | –
COc1cc(-c2nnc(SCc3cccc(Br)c3)o2)ccc1OCc1cccc(Br)c1 | 17.66 | 161 µM | 9.12 µM | –
COc1cc(-c2nnc(SCc3ccc(Cl)cc3)o2)ccc1O | 43.35 | 480 µM | 11.1 µM | –
COc1cc(-c2nnc(SCc3ccc(Cl)cc3)o2)ccc1OCc1ccc(Cl)cc1 | 5 | 136 µM | 17.2 µM | –
COc1cc(-c2nnc(SCc3ccc(C)cc3)o2)ccc1OCc1ccc(C)cc1 | 30.38 | 275 µM | 9.06 µM | –
COc1cccc(CSc2nnc(-c3ccc(O)c(OC)c3)o2)c1 | 52.55 | 389 µM | 7.41 µM | IC50 [4]: 2.87 µM
COc1cc(-c2nnc(SCc3ccccc3Cl)o2)ccc1OCc1ccccc1Cl | 8.67 | 144 µM | 10.6 µM | –

SMILES | Ratio CC50/IC50 [1] | CC50 at 24 h [2] | IC50 [3] | further results
COc1cc(-c2nnc(SCc3ccc(Br)cc3)o2)ccc1O | 51.58 | 455 µM | 8.83 µM | –
COc1cc(-c2nnc(SCc3cccc(Cl)c3)o2)ccc1OCc1cccc(Cl)c1 | 11.23 | 178 µM | 15.8 µM | –
COc1cc(-c2nnc(SCc3ccccc3C)o2)ccc1OCc1ccccc1C | 15.19 | 195 µM | 18.9 µM | –
COc1cccc(COc2ccc(-c3nnc(SCc4cccc(OC)c4)o3)cc2OC)c1 | 24.04 | 242 µM | 10.1 µM | –
COc1cc(-c2nnc(SCc3ccccc3)o2)ccc1O | 168.83 | 211 µM | 1.25 µM | inhibition [5]: Active; inhibition [6]: Active; Activity [8]: 4.34%; Activity [9]: 4.98%; inhibition [7]: Active; Activity [10]: 2.43%; Activity [11]: Dose-dependent effect; IC50 [4]: 1.34 µM
COc1cc(-c2nnc(SCc3cccc([N+](=O)[O-])c3)o2)ccc1OCc1cccc([N+](=O)[O-])c1 | 13.75 | 168 µM | 12.2 µM | –
COc1cc(-c2nnc(SCc3ccc(C)cc3)o2)ccc1O | 88.5 | 549 µM | 6.21 µM | IC50 [4]: 7.41 µM
C/C=C/C[C@@H](C)[C@@H](O)[C@H]1C(=O)N[C@@H](CC)C(=O)N(C)CC(=O)N(C)[C@@H](CC(C)C)C(=O)N[C@@H](C(C)C)C(=O)N(C)[C@@H](CC(C)C)C(=O)N[C@@H](C)C(=O)N[C@H](C)C(=O)N(C)[C@@H](CC(C)C)C(=O)N(C)[C@@H](CC(C)C)C(=O)N(C)[C@@H](C(C)C)C(=O)N1C [CYCLOSPORINE] | 82.19 | – | – | –
COc1cc(-c2nnc(SCc3ccccc3[N+](=O)[O-])o2)ccc1O | 34.45 | 331 µM | 9.6 µM | –
COc1cc(-c2nnc(SCc3ccc([N+](=O)[O-])cc3)o2)ccc1OCc1ccc([N+](=O)[O-])cc1 | 20.48 | 156 µM | 7.6 µM | –
COc1cc(-c2nnc(SCc3ccccc3Br)o2)ccc1O | 20.42 | 363 µM | 17.8 µM | –
COc1cc(-c2nnc(SCc3ccc(F)cc3F)o2)ccc1O | 53.67 | 520 µM | 9.69 µM | –
COc1cc(-c2nnc(SCc3ccccc3F)o2)ccc1O | 81.82 | 474 µM | 5.79 µM | –
COc1cc(-c2nnc(SCc3cccc(Cl)c3)o2)ccc1O | 56.74 | 470 µM | 8.29 µM | –
COc1cc(-c2nnc(SCc3cc(F)cc(F)c3)o2)ccc1OCc1cc(F)cc(F)c1 | 18.49 | 266 µM | 14.4 µM | –
COc1cc(-c2nnc(SCc3ccc(F)cc3)o2)ccc1O | 83.62 | 685 µM | 8.19 µM | –
COc1cc(-c2nnc(SCc3cccc(Br)c3)o2)ccc1O | 7.95 | 382 µM | 48.1 µM | –
